The source of these data is ChEMBL document CHEMBL1671644, “Inhibition of human immunodeficiency virus type 1 infection by the candidate microbicide dapivirine, a nonnucleoside reverse transcriptase inhibitor” (Antimicrob Agents Chemother, 2009).

The subject of assay [1] is Human immunodeficiency virus 1. Kind of assay: Antiviral activity against HIV-1 3B infected in human MT4 cells after 3 to 5 days by MTT assay. As to conditions: Human immunodeficiency virus 1, 3B, MT4, 72 to 120 h. Background: Formazan colour is commonly taken as a measure of viable cells.
The test system of assay [2] is Human immunodeficiency virus 1. Kind of assay: Antiviral activity against HIV-1 subtype B V022809 infected in human MT4 cells assessed as inhibition of viral replication relative to HIV-1 3B. Type of assay: functional. In short, it runs like this: (§1)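 MT-4 cells (3 x 10^4/well) infected with site-directed mutants or recombinant clinical isolates (200 TCID50/well) with drug, cultured 3 to 5 days. Viability read by MTT colorimetric antivirogram assay. IC50 by nonlinear regression; fold change = IC50 for the test isolate / IC50 for wild-type HIV-1 IIIB tested in parallel (mean or median).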

In assay [3] the test system is Human immunodeficiency virus 1. Put plainly: Antiviral activity against HIV-1 subtype B V022815 infected in human MT4 cells assessed as inhibition of viral replication relative to HIV-1 3B. Type of assay: functional. In outline:
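Recombinant clinical HIV-1 isolates (200 TCID50/well) were tested in MT-4 cells (3 x 10^4/well) over 3–5 days, with an MTT viability read-out. IC50 was fitted by nonlinear regression. Fold change is the isolate IC50 divided by the HIV-1IIIB IC50, tested in parallel.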

A short description of assay [4]: Selectivity index, ratio of CC50 for human TZM-bl cells to IC50 for HIV-1 Bal. Format: functional. In outline:
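Selectivity index is CC50/IC50, using values determined in the same time period. CC50 was measured by MTT for TZM-bl and PM-1 cells and by trypan blue exclusion after 14 days for macrophages. Both were fitted by nonlinear regression.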

Assay [5] deals with Human immunodeficiency virus 1. Kind of assay: Antiviral activity against HIV-1 SM034 harboring NNTRI 188L mutant infected in human MT4 cells assessed as inhibition of viral replication relative to HIV-1 3B. Type of assay: functional. In short, it runs like this: as §1
The test system of assay [6] is Human immunodeficiency virus 1. Put plainly: Antiviral activity against HIV-1 Bal infected in human TZM-bl cells after 24 hrs by luciferase reporter gene assay. Format: functional, organism-based. The following applies: Human immunodeficiency virus 1, Bal. In outline:
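TZM-bl cells (5 x 10^4/well), cultured overnight, pretreated with drug 1 h, then infected with HIV-1 BaL (200 TCID50/ml). After 24 h, cells washed and lysed and luciferase read. Drug-treated wells compared with untreated controls; IC50 (infection at 50% of drug-free control) by nonlinear regression.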
A general note: A reporter such as luciferase makes a cellular process visible.

Broadly, the IC50 is the concentration needed to halve the response being measured. A high value points to lower potency. In general, IC90 refers to the concentration needed for an effect of 90%. The low end stands for an effect from little substance, the high end for a need for much substance. `Cc1cc(C)c(Nc2ccnc(Nc3ccc(C#N)cc3)n2)c(C)c1` [DAPIVIRINE]: the IC50 in assay [1] stood at 0.9 nM; in assay [6], 1.46 nM. Moreover, the “Ratio IC50” value in assay [2] is given as 1.5; in assay [3], 2.2; in assay [5] it was 47. Moreover, the “Selectivity Index” value in assay [4] is listed as 9273. This compound also came in with an IC90 in assay [6] of 10.2 nM.
